Activity calls are given as the source filed them. The rule behind the calls is not given here.
Legend:
A549 [1] = test: Antiproliferative activity against human A549 cells after 48 hrs by MTT assay; type: functional, cell-based; details: A549, 48 h
How it was run: (§1)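 MTT assay: cells seeded at 4-8 × 10³ per well, incubated overnight at 37 °C in 5% CO₂, then given fresh medium with graded compound concentrations or equal DMSO for 48 h. MTT (5 mg/mL solution) added for a further 4 h, formazan dissolved in DMSO, absorbance read at 490 nm. Six cancer cell lines tested.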

MCF7 = test: Antiproliferative activity against human MCF7 cells after 48 hrs by MTT assay; type: functional, cell-based; details: MCF7, 48 h; how it was run: as §1
HeLa = test: Antiproliferative activity against human HeLa cells after 48 hrs by MTT assay; type: functional, cell-based; how it was run: as §1
[2] = Antiproliferative activity against human HCT116 cells after 48 hrs by MTT assay; type: functional, cell-based; details: HCT-116, 48 h; how it was run: as §1
CCRF-CEM = test: Antiproliferative activity against human CCRF-CEM cells after 48 hrs by MTT assay; type: functional, cell-based; how it was run: as §1
[3] = biological target: DNA topoisomerase 2-alpha (Homo sapiens) (UniProt P11388); test: Inhibition of human recombinant topoisomerase 2-alpha expressed in Escherichia coli assessed as reduction in enzyme-mediated relaxation of supercoiled pBR322 DNA at 100 uM after 10 to 15 mins by agarose gel electrophoresis
Chain of DNA topoisomerase 2-alpha (Homo sapiens) (P11388 whole entry): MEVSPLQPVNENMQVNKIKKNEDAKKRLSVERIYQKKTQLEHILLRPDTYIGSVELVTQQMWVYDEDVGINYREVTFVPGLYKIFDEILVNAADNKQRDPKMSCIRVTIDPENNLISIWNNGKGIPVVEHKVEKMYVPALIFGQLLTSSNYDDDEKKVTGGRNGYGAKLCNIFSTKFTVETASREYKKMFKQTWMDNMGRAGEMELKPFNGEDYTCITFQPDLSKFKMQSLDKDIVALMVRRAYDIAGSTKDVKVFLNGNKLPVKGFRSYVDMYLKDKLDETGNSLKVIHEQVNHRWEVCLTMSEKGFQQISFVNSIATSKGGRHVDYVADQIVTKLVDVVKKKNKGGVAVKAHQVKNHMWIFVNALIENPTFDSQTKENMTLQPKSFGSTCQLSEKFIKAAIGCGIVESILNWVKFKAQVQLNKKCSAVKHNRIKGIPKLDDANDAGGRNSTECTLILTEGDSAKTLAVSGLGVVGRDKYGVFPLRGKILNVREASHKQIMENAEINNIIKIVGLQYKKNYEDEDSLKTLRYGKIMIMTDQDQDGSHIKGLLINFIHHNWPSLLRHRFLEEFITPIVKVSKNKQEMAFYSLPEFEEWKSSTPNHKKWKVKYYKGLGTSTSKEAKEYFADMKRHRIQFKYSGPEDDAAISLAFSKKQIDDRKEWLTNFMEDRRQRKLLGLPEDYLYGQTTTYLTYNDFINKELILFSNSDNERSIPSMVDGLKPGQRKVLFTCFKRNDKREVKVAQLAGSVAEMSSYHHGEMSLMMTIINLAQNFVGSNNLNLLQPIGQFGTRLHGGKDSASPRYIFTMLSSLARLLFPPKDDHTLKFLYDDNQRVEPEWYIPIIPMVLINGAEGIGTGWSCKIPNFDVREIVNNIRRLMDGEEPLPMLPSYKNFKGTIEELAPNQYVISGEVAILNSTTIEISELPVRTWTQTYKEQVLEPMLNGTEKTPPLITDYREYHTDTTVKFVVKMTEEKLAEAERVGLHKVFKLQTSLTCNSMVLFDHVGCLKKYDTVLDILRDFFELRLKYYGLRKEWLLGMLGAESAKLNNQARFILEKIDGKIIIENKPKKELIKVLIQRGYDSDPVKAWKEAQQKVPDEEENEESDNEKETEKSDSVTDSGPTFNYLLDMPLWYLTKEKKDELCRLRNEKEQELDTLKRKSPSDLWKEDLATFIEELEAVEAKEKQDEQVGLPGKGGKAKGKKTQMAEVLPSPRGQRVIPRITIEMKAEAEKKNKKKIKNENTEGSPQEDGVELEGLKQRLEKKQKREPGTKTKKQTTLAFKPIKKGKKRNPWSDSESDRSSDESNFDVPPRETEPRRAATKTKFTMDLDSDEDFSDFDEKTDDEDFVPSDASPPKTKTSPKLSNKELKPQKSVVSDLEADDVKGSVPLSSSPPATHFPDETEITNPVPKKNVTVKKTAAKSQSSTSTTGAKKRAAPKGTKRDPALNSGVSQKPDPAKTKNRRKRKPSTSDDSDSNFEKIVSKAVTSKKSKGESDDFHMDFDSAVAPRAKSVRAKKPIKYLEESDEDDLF
How it was run: (§2)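 Relaxation of 500 ng supercoiled pBR322 by 1 unit human Topo I or Topo IIα, with or without compound, in 20 µL reaction buffer at 37 °C for 10-15 min. Reactions stopped with loading buffer, run on 0.8% agarose in TAE at 80 V for 30 min. Gels stained with ethidium bromide 2.5 µg/mL and viewed under UV.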

[4] = biological target: DNA topoisomerase 2-alpha (Homo sapiens) (UniProt P11388); test: Inhibition of human recombinant topoisomerase 2-alpha expressed in Escherichia coli assessed as reduction in enzyme-mediated relaxation of supercoiled pBR322 DNA at 10 to 50 uM after 10 to 15 mins by agarose gel electrophoresis; how it was run: as §2
Calf thymus DNA = test: Binding affinity to calf thymus DNA after 5 mins by UV-vis spectrophotometry; type: nucleic-acid assay; details: Bos taurus
How it was run: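 ctDNA at 0-44 µM is added to compound at 10 µM final in Tris-HCl buffer (pH 7.4). UV-vis absorption spectra are recorded after 5 min standing. The binding constant K_b is taken from a plot of absorption data against DNA concentration.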

[5] = biological target: T1, DNA topoisomerase 1 (Homo sapiens) (UniProt P11387); test: Inhibition of human topoisomerase 1 assessed as reduction in enzyme-mediated relaxation of supercoiled pBR322 DNA at 50 to 100 uM after 10 to 15 mins by agarose gel electrophoresis; how it was run: as §2
T1 sequence (whole entry): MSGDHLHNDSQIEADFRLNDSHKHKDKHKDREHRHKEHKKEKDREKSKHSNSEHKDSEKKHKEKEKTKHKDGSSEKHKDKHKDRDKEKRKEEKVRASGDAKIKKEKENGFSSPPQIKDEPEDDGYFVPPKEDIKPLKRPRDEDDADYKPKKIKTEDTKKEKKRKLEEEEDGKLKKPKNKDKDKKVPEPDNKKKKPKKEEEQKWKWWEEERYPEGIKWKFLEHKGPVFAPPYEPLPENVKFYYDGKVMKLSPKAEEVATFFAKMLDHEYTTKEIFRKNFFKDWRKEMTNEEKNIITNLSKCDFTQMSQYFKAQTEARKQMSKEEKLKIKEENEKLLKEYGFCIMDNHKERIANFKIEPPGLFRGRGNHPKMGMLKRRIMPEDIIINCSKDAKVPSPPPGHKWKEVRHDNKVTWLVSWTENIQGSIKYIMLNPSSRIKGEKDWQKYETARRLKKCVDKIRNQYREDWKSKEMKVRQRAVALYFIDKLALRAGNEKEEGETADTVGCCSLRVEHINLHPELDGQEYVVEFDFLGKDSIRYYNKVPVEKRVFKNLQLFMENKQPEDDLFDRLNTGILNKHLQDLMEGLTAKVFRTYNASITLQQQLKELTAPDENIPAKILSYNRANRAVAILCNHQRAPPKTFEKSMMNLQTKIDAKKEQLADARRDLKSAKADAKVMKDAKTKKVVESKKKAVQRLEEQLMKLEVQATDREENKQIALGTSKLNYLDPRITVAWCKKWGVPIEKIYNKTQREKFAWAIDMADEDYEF

A549 [6] = test: Induction of DNA damage in human A549 cells assessed as tail DNA at 10 uM after 24 hrs by propidium iodide staining based comet assay (reference value: 0.02%); type: cell-based
How it was run: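 Alkaline comet assay. About 10⁵ A549 cells per well incubated 12 h, then treated 24 h in serum-free medium against a DMSO control. Cells embedded in low-melting agarose, lysed 2 h, alkaline-unwound 0.5 h at 4 °C, electrophoresed at 300 mA for 25 min in the dark. Slides neutralized, PI-stained, 50 random cells scored for % tail DNA.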

For COc1ccc2nc3cc(Cl)ccc3c(NCc3cccc(C(F)(F)F)c3)c2c1, the IC50 (A549 [1]) was 0.16 µM, the IC50 (MCF7) was 10.5 µM and the IC50 (HeLa) was 10.1 µM. The IC50 [2] was 0.76 µM, the IC50 (CCRF-CEM) was 5.11 µM and the inhibition [3] was “Active”. For the same compound, the inhibition [4] was “Active”.
With COc1ccc2nc3cc(Cl)ccc3c(NCc3ccc(OC(F)F)cc3)c2c1 the IC50 (A549 [1]) was 0.72 µM, the IC50 (MCF7) was 9.95 µM and the IC50 (HeLa) was 4.41 µM. The IC50 [2] was 1.16 µM, the IC50 (CCRF-CEM) was 6.87 µM and the inhibition [3] was “Active”. For the same compound, the inhibition [4] was “Active”.
With COc1ccc2nc3cc(Cl)ccc3c(NCc3ccc(C(C)(C)C)cc3)c2c1 the IC50 (A549 [1]) was 7.03 µM and the inhibition [3] was “Active”.
With COc1ccc2nc3cc(Cl)ccc3c(NCc3cccc(F)c3)c2c1 the IC50 (A549 [1]) was 4.19 µM and the inhibition [3] was “Active”.
In the case of COc1ccc2nc3cc(Cl)ccc3c(NCc3ccc(C(F)(F)F)cc3)c2c1, the IC50 (A549 [1]) is reported as 6.04 µM and the inhibition [3] is reported as “Active”.
In the case of COc1ccc2nc3cc(Cl)ccc3c(NCc3cccc(Cl)c3)c2c1, the IC50 (A549 [1]) is reported as 4.64 µM and the inhibition [3] is reported as “Active”.
In the case of COc1ccc2nc3cc(Cl)ccc3c(NCc3ccccc3F)c2c1, the IC50 (A549 [1]) is reported as 2.82 µM and the inhibition [3] is reported as “Active”.
In the case of COc1ccc2nc3cc(Cl)ccc3c(NCc3ccc(C)cc3)c2c1, the IC50 (A549 [1]) is reported as 2.63 µM and the inhibition [3] is reported as “Active”.
In the case of COc1ccc2nc3cc(Cl)ccc3c(NCc3ccccc3Br)c2c1, the IC50 (A549 [1]) is reported as 3 µM and the inhibition [3] is reported as “Active”.
With COc1ccc2nc3cc(Cl)ccc3c(NCc3cc(F)c(OC)c(F)c3)c2c1 the IC50 (A549 [1]) was 1.82 µM and the inhibition [3] was “Active”.
Compound COc1cc(NS(C)(=O)=O)ccc1Nc1c2ccccc2nc2ccccc12 [AMSACRINE] has an IC50 (A549 [1]) of 5.96 µM, an IC50 (MCF7) of 26.8 µM and an IC50 (HeLa) of 0.34 µM. For the same compound, the IC50 [2] was 0.93 µM, the IC50 (CCRF-CEM) was 0.18 µM and the Kb (Calf thymus DNA) was 1.36 ×10⁵ /M.
For COc1ccc2nc3cc(Cl)ccc3c(NCc3ccc(F)c(F)c3)c2c1, the IC50 (A549 [1]) was greater than 25 µM and the inhibition [3] was “Active”.
With COc1ccc2nc3cc(Cl)ccc3c(NCc3cc(OC)c(OC)c(OC)c3)c2c1 the IC50 (A549 [1]) was 2.18 µM and the inhibition [3] was “Active”.
COc1cccc2c1C(=O)c1c(O)c3c(c(O)c1C2=O)C[C@@](O)(C(=O)CO)C[C@@H]3O[C@H]1C[C@H](N)[C@H](O)[C@H](C)O1 [DOXORUBICIN] gave an IC50 (A549 [1]) of 0.09 µM, an IC50 (MCF7) of 0.81 µM and an IC50 (HeLa) of 0.78 µM. The IC50 (CCRF-CEM) was 0.052 µM.
In the case of COc1ccc2nc3cc(Cl)ccc3c(NCc3ccccc3C(F)(F)F)c2c1, the IC50 (A549 [1]) is reported as 6.32 µM and the inhibition [3] is reported as “Active”.
In the case of COc1ccc2nc3cc(Cl)ccc3c(NCc3ccc(Cl)cc3)c2c1, the IC50 (A549 [1]) is reported as 4.2 µM and the inhibition [3] is reported as “Active”.
In the case of COc1ccc2nc3cc(Cl)ccc3c(NCc3ccc(OC)c(OC)c3)c2c1, the IC50 (A549 [1]) is reported as 2.56 µM, the inhibition [5] is reported as “Active” and the inhibition [3] is reported as “Active”.
In the case of COc1ccc2nc3cc(Cl)ccc3c(NCc3ccc(F)cc3)c2c1, the IC50 (A549 [1]) is reported as 4.05 µM, the inhibition [5] is reported as “Active” and the inhibition [3] is reported as “Active”.
In the case of CCc1ccc(CNc2c3ccc(Cl)cc3nc3ccc(OC)cc23)cc1, the IC50 (A549 [1]) is reported as 2.58 µM, the inhibition [5] is reported as “Active” and the inhibition [3] is reported as “Active”.
COc1ccc2nc3cc(Cl)ccc3c(NCc3ccc(OC)c(F)c3)c2c1 gave an IC50 (A549 [1]) of 0.95 µM, an IC50 (MCF7) of 7.6 µM and an IC50 (HeLa) of 4.08 µM. The IC50 [2] was 0.86 µM, the IC50 (CCRF-CEM) was 3.08 µM and the inhibition [3] was “Active”. The inhibition [4] was “Active”.
In the case of COc1ccc2nc3cc(Cl)ccc3c(NCc3cccc(C)c3)c2c1, the IC50 (A549 [1]) is reported as 2.22 µM and the inhibition [3] is reported as “Active”.
COc1cc([C@@H]2c3cc4c(cc3[C@@H](O[C@@H]3O[C@@H]5CO[C@@H](C)O[C@H]5[C@H](O)[C@H]3O)[C@H]3COC(=O)[C@H]23)OCO4)cc(OC)c1O [ETOPOSIDE] showed an IC50 (A549 [1]) of 3.82 µM, an IC50 (HeLa) of 41.2 µM and an IC50 [2] of 6.03 µM. For the same compound, the IC50 (CCRF-CEM) was 0.12 µM, the inhibition [4] was “Active” and the Activity (A549 [6]) was 46.7%.
COc1ccc2nc3cc(Cl)ccc3c(NCc3ccc4c(c3)OCO4)c2c1 showed an IC50 (A549 [1]) of 0.65 µM, an IC50 (MCF7) of 10.3 µM and an IC50 (HeLa) of 7 µM. For the same compound, the IC50 [2] was 1.62 µM, the IC50 (CCRF-CEM) was 2 µM and the inhibition [3] was “Active”. The inhibition [4] was “Active”.
For COc1ccc2nc3cc(Cl)ccc3c(NCc3ccc(Br)cc3)c2c1, the IC50 (A549 [1]) was 3.26 µM and the inhibition [3] was “Active”.
For COc1cc(CNc2c3ccc(Cl)cc3nc3ccc(OC)cc23)cc(OC)c1, the IC50 (A549 [1]) was 9.2 µM and the inhibition [3] was “Active”.
